Data reported in ChEMBL document CHEMBL1773057, “Design, synthesis and in vitro antimicrobial evaluation of novel Imidazo[1,2-a]pyridine and imidazo[2,1-b][1,3]benzothiazole motifs” (2011).
Converted amounts (≈) assume the structure as drawn.

Assays:
Format in all cases: functional
Escherichia coli = assay: Antimicrobial activity against Escherichia coli after 24 hrs by broth microdilution method
How it was run: (§1)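 Broth microdilution. Bacteria were grown on Mueller-Hinton agar and diluted in Mueller-Hinton broth. Compounds were made as 1000 µg/mL stocks in 50% DMSO/H₂O and added to wells as two-fold dilutions starting at 500 µg/mL, then inoculated. Sealed plates were incubated at 37 °C for 24 h in a humid chamber. MIC was the lowest concentration with no visible turbidity.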

Aspergillus flavus = assay: Antimicrobial activity against Aspergillus flavus after 48 hrs by broth microdilution method
How it was run: (§2)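 Fungi were grown on Sabouraud dextrose agar. Inocula were prepared in Sabouraud liquid medium at 37 °C for 12 h, then diluted in RPMI-1640 with L-glutamine, MOPS-buffered at pH 7. Compounds were made as 1000 µg/mL stocks in 50% DMSO/H₂O and tested as two-fold dilutions from 500 µg/mL. Sealed plates were incubated at 37 °C for 48 h in a humid chamber. MIC was the lowest concentration without visible turbidity.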

Candida parapsilosis = assay: Antimicrobial activity against Candida parapsilosis after 48 hrs by broth microdilution method; details: Lodderomyces parapsilosis; how it was run: as §2
Staphylococcus aureus = assay: Antimicrobial activity against Staphylococcus aureus after 24 hrs by broth microdilution method; how it was run: as §1
Candida albicans = assay: Antimicrobial activity against Candida albicans after 48 hrs by broth microdilution method; how it was run: as §2
Nannizzia gypsea = assay: Antimicrobial activity against Microsporum gypseum after 48 hrs by broth microdilution method; how it was run: as §2
Priestia megaterium = assay: Antimicrobial activity against Bacillus megaterium after 24 hrs by broth microdilution method; how it was run: as §1
Enterococcus faecalis = assay: Antimicrobial activity against Enterococcus faecalis after 24 hrs by broth microdilution method; how it was run: as §1
Klebsiella aerogenes = assay: Antimicrobial activity against Enterobacter aerogenes after 24 hrs by broth microdilution method; how it was run: as §1
Pseudomonas aeruginosa = assay: Antimicrobial activity against Pseudomonas aeruginosa after 24 hrs by broth microdilution method; how it was run: as §1

Row | Compound | MIC (Escherichia coli) [µg/mL] | MIC (Aspergillus flavus) [µg/mL] | MIC (Candida parapsilosis) [µg/mL] | MIC (Staphylococcus aureus) [µg/mL] | MIC (Candida albicans) [µg/mL] | MIC (Nannizzia gypsea) [µg/mL] | MIC (Priestia megaterium) [µg/mL] | MIC (Enterococcus faecalis) [µg/mL] | MIC (Klebsiella aerogenes) [µg/mL] | MIC (Pseudomonas aeruginosa) [µg/mL]
1 | Fc1ccc(Nc2c(-c3c[nH]c4ccc(Br)cc34)nc3ccc(-c4nc5ccc(F)cc5[nH]4)cn23)cc1 | 1.12 (≈ 2.02 µM) | 12.2 (≈ 22 µM) | 10.4 (≈ 18.7 µM) | 1.12 (≈ 2.02 µM) | 11.3 (≈ 20.4 µM) | 9.14 (≈ 16.5 µM) | 1.43 (≈ 2.57 µM) | 1.36 (≈ 2.45 µM) | 1.15 (≈ 2.07 µM) | 1.51 (≈ 2.72 µM)
2 | O=[N+]([O-])c1ccc(-c2cnc(-c3ccc4nc(-c5c[nH]c6ccc(Br)cc56)c(Nc5ccc(F)cc5)n4c3)[nH]2)cc1 | 2.13 (≈ 3.5 µM) | 9.35 (≈ 15.4 µM) | 6.22 (≈ 10.2 µM) | 2.52 (≈ 4.14 µM) | 8.72 (≈ 14.3 µM) | 7.44 (≈ 12.2 µM) | 4.24 (≈ 6.97 µM) | 3.17 (≈ 5.21 µM) | 2.35 (≈ 3.86 µM) | 2.11 (≈ 3.47 µM)
3 | Cc1ccc(-c2cnc(-c3ccc4nc(-c5c[nH]c6ccc(Br)cc56)c(Nc5ccc(F)cc5)n4c3)[nH]2)cc1 | 6.11 (≈ 10.6 µM) | 16.5 (≈ 28.5 µM) | 18.4 (≈ 31.9 µM) | 5.13 (≈ 8.88 µM) | 19.5 (≈ 33.8 µM) | 15.6 (≈ 27 µM) | 1.25 (≈ 2.16 µM) | 7.32 (≈ 12.7 µM) | 6.22 (≈ 10.8 µM) | 8.28 (≈ 14.3 µM)
4 | Fc1ccc(Nc2c(-c3c[nH]c4ccc(Br)cc34)nc3ccc(-c4ncc(-c5ccc(F)cc5)[nH]4)cn23)cc1 | 0.42 (≈ 0.722 µM) | 3.25 (≈ 5.59 µM) | 4.61 (≈ 7.93 µM) | 0.23 (≈ 0.396 µM) | 3.21 (≈ 5.52 µM) | 8.12 (≈ 14 µM) | 1.13 (≈ 1.94 µM) | 1.96 (≈ 3.37 µM) | 0.17 (≈ 0.292 µM) | 0.52 (≈ 0.894 µM)
5 | Fc1ccc(Nc2c(-c3c[nH]c4ccc(Br)cc34)nc3ccc(-c4nnc(-c5ccc(F)cc5)o4)cn23)cc1 | 0.11 (≈ 0.189 µM) | 3.13 (≈ 5.37 µM) | 2.22 (≈ 3.81 µM) | 0.31 (≈ 0.531 µM) | 2.54 (≈ 4.35 µM) | 4.25 (≈ 7.28 µM) | 1.97 (≈ 3.38 µM) | 0.37 (≈ 0.634 µM) | 0.35 (≈ 0.6 µM) | 0.21 (≈ 0.36 µM)
6 | Cc1ccc(-c2nnc(-c3ccc4nc(-c5c[nH]c6ccc(Br)cc56)c(Nc5ccc(F)cc5)n4c3)o2)cc1 | 6.72 (≈ 11.6 µM) | 6.55 (≈ 11.3 µM) | 10.4 (≈ 18 µM) | 3.13 (≈ 5.4 µM) | 11.6 (≈ 20.1 µM) | 13.4 (≈ 23.1 µM) | 6.44 (≈ 11.1 µM) | 7.56 (≈ 13 µM) | 4.42 (≈ 7.63 µM) | 5.64 (≈ 9.73 µM)
7 | O=[N+]([O-])c1ccc(-c2nnc(-c3ccc4nc(-c5c[nH]c6ccc(Br)cc56)c(Nc5ccc(F)cc5)n4c3)o2)cc1 | 3.32 (≈ 5.44 µM) | 8.31 (≈ 13.6 µM) | 5.71 (≈ 9.35 µM) | 2.45 (≈ 4.01 µM) | 6.63 (≈ 10.9 µM) | 11.2 (≈ 18.4 µM) | 4.34 (≈ 7.11 µM) | 2.11 (≈ 3.46 µM) | 3.13 (≈ 5.13 µM) | 2.45 (≈ 4.01 µM)
8 | Cc1ccc2nc(-c3ccc4nc(-c5cnc6ccc(Br)cc6c5)c(Nc5ccc(F)cc5)n4c3)[nH]c2c1 | 6.21 (≈ 11 µM) | 15.4 (≈ 27.4 µM) | 15.5 (≈ 27.6 µM) | 7.43 (≈ 13.2 µM) | 16.4 (≈ 29 µM) | 17.5 (≈ 31.1 µM) | 7.54 (≈ 13.4 µM) | 7.34 (≈ 13 µM) | 5.35 (≈ 9.5 µM) | 5.45 (≈ 9.67 µM)
9 | Fc1ccc(Nc2c(-c3cnc4ccc(Br)cc4c3)nc3ccc(-c4nc5ccc(F)cc5[nH]4)cn23)cc1 | 1.34 (≈ 2.36 µM) | 1.36 (≈ 2.4 µM) | 1.22 (≈ 2.15 µM) | 1.46 (≈ 2.57 µM) | 1.11 (≈ 1.96 µM) | 1.21 (≈ 2.13 µM) | 2.53 (≈ 4.46 µM) | 1.47 (≈ 2.59 µM) | 1.55 (≈ 2.73 µM) | 1.35 (≈ 2.38 µM)
10 | O=[N+]([O-])c1ccc2nc(-c3ccc4nc(-c5cnc6ccc(Br)cc6c5)c(Nc5ccc(F)cc5)n4c3)[nH]c2c1 | 2.14 (≈ 3.6 µM) | 7.63 (≈ 12.8 µM) | 5.34 (≈ 8.98 µM) | 2.12 (≈ 3.57 µM) | 4.23 (≈ 7.12 µM) | 9.41 (≈ 15.8 µM) | 4.12 (≈ 6.93 µM) | 3.36 (≈ 5.65 µM) | 3.15 (≈ 5.3 µM) | 2.32 (≈ 3.9 µM)
11 | Fc1ccc(Nc2c(-c3cnc4ccc(Br)cc4c3)nc3ccc(-c4ncc(-c5ccc(F)cc5)[nH]4)cn23)cc1 | 1.15 (≈ 1.94 µM) | 0.72 (≈ 1.21 µM) | 1.15 (≈ 1.94 µM) | 0.63 (≈ 1.06 µM) | 1.05 (≈ 1.77 µM) | 0.84 (≈ 1.42 µM) | 4.07 (≈ 6.86 µM) | 1.21 (≈ 2.04 µM) | 0.81 (≈ 1.36 µM) | 1.34 (≈ 2.26 µM)
12 | Cc1ccc(-c2cnc(-c3ccc4nc(-c5cnc6ccc(Br)cc6c5)c(Nc5ccc(F)cc5)n4c3)[nH]2)cc1 | 3.42 (≈ 5.8 µM) | 12.6 (≈ 21.4 µM) | 12.6 (≈ 21.3 µM) | 1.95 (≈ 3.31 µM) | 13.1 (≈ 22.3 µM) | 11.5 (≈ 19.5 µM) | 5.14 (≈ 8.72 µM) | 2.26 (≈ 3.83 µM) | 2.78 (≈ 4.72 µM) | 2.89 (≈ 4.9 µM)
13 | Cc1ccc(-c2nnc(-c3ccc4nc(-c5cnc6ccc(Br)cc6c5)c(Nc5ccc(F)cc5)n4c3)o2)cc1 | 2.43 (≈ 4.11 µM) | 11.3 (≈ 19.1 µM) | 12.2 (≈ 20.7 µM) | 1.24 (≈ 2.1 µM) | 12.2 (≈ 20.7 µM) | 11.2 (≈ 18.9 µM) | 3.15 (≈ 5.33 µM) | 2.32 (≈ 3.92 µM) | 1.74 (≈ 2.94 µM) | 2.57 (≈ 4.35 µM)
14 | Fc1ccc(Nc2c(-c3cnc4ccc(Br)cc4c3)nc3ccc(-c4nnc(-c5ccc(F)cc5)o4)cn23)cc1 | 0.75 (≈ 1.26 µM) | 1.32 (≈ 2.22 µM) | 1.35 (≈ 2.27 µM) | 0.46 (≈ 0.773 µM) | 1.22 (≈ 2.05 µM) | 1.14 (≈ 1.91 µM) | 2.21 (≈ 3.71 µM) | 1.38 (≈ 2.32 µM) | 0.41 (≈ 0.689 µM) | 0.75 (≈ 1.26 µM)
15 | O=[N+]([O-])c1ccc(-c2nnc(-c3ccc4nc(-c5cnc6ccc(Br)cc6c5)c(Nc5ccc(F)cc5)n4c3)o2)cc1 | 1.72 (≈ 2.76 µM) | 7.15 (≈ 11.5 µM) | 5.34 (≈ 8.58 µM) | 1.45 (≈ 2.33 µM) | 6.4 (≈ 10.3 µM) | 8.27 (≈ 13.3 µM) | 3.11 (≈ 5 µM) | 2.13 (≈ 3.42 µM) | 1.27 (≈ 2.04 µM) | 1.58 (≈ 2.54 µM)
16 | Fc1ccc(Nc2c(-c3cnc4ccc(Br)cc4c3)nc3sc4cc(F)ccc4n23)cc1 | 0.35 (≈ 0.69 µM) | 1.3 (≈ 2.56 µM) | 1.13 (≈ 2.23 µM) | 0.43 (≈ 0.848 µM) | 1.21 (≈ 2.38 µM) | 1.24 (≈ 2.44 µM) | 1.12 (≈ 2.21 µM) | 0.51 (≈ 1.01 µM) | 0.51 (≈ 1.01 µM) | 0.34 (≈ 0.67 µM)
17 | Fc1ccc(Nc2c(-c3cnc4ccc(F)cc4c3)nc3sc4cc(F)ccc4n23)cc1 | 0.23 (≈ 0.515 µM) | 1.23 (≈ 2.76 µM) | 1.14 (≈ 2.55 µM) | 0.26 (≈ 0.582 µM) | 1.12 (≈ 2.51 µM) | 1.2 (≈ 2.69 µM) | 0.83 (≈ 1.86 µM) | 0.21 (≈ 0.47 µM) | 0.34 (≈ 0.762 µM) | 0.15 (≈ 0.336 µM)
18 | CC1(C)S[C@@H]2[C@H](NC(=O)[C@H](N)c3ccc(O)cc3)C(=O)N2[C@H]1C(=O)O [AMOXICILLIN] | 15.3 (≈ 41.9 µM) |  |  | 12.9 (≈ 35.4 µM) |  |  | 2.28 (≈ 6.24 µM) | 1.62 (≈ 4.43 µM) | 3.45 (≈ 9.44 µM) | 14.7 (≈ 40.1 µM)
19 | C=CC1=C(C(=O)O)N2C(=O)[C@@H](NC(=O)/C(=N\OCC(=O)O)c3csc(N)n3)[C@H]2SC1 [CEFIXIME] | 2.12 (≈ 4.68 µM) |  |  | 34.6 (≈ 76.4 µM) |  |  | 126 (≈ 279 µM) | 28.6 (≈ 63 µM) | 27.1 (≈ 59.8 µM) | 16.4 (≈ 36.2 µM)
20 | OC(Cn1cncn1)(Cn1cncn1)c1ccc(F)cc1F [FLUCONAZOLE] |  | 9.22 (≈ 30.1 µM) | 4.35 (≈ 14.2 µM) |  | 2.11 (≈ 6.89 µM) | 6.57 (≈ 21.5 µM) |  |  |  | 
